Test results from ChEMBL document CHEMBL1131591, “2-Fluoro-4-pyridinylmethyl analogues of linopirdine as orally active acetylcholine release-enhancing agents with good efficacy and duration of action” (J Med Chem, 1998).
pEC50: −log10 of the molar value. Each block holds one compound with its values, some of them ahead of it.

Assays:
[1] = tested on: Rattus norvegicus; test: Compound was tested in vivo for microdialysis ACh release after peroral administration of 10 mg/kg water at the duration of >40 minutes; assay type: functional; conditions: route oral
Summary of the method: (§1)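 Freely moving rats under brain microdialysis. Dialysate injected onto HPLC every 20 min to measure ACh. Compound or vehicle given orally after the fourth 20-min collection, usually 14 collections in total. Vehicle was water or a suspension in […] methocel in water, bead-milled overnight. Peak reported as percent increase over baseline (control = 0). Duration is the number of consecutive minutes at significance.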

[2] = species: Rattus norvegicus; test: Compound was tested in vitro for its ability to enhance the K+-stimulated release of [3H]acetylcholine from rat hippocampal slices preloaded with [3H]-Choline.; assay type: functional; conditions: Hippocampus
Summary of the method: (§2)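 Superfused rat hippocampal slices preloaded with [3H]choline. Release evoked for 4 min at two points (S1, S2) by raising K+ in the medium to 25 mM. Compound added after S1 and kept in the medium through S2. Enhancement taken as the S2/S1 ratio, expressed as percent of control (control = 100%). EC50 taken as the concentration giving 50% of the compound's peak efficacy. At least three determinations per point.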

[3] = tested on: Rattus norvegicus; test: Compound was tested in vivo for microdialysis ACh release after peroral administration of 5 mg/kg suspended in water; assay type: functional; conditions: route oral; summary of the method: as §1
[4] = species: Rattus norvegicus; test: Compound was tested in vitro for its ability to enhance the K+-stimulated release of [3H]acetylcholine from rat hippocampal slices preloaded with [3H]choline at 10 uM; assay type: functional, Hippocampus; summary of the method: as §2
[5] = tested on: Rattus norvegicus; test: Compound was tested in vivo for microdialysis ACh release after peroral administration of 5 mg/kg suspended in water at the duration of 20 minutes; assay type: functional; conditions: route oral; summary of the method: as §1
[6] = tested on: Rattus norvegicus; test: Compound was tested in vivo for microdialysis ACh release after peroral administration of 10 mg/kg suspended in methocel at the duration of 80 minutes; assay type: functional; conditions: route oral; summary of the method: as §1
[7] = tested on: Rattus norvegicus; test: Compound was tested in vivo for microdialysis ACh release after peroral administration of 20 mg/kg methocel at the duration of 140 minutes; assay type: functional; conditions: route oral; summary of the method: as §1
[8] = tested on: Rattus norvegicus; test: Compound was tested in vivo for microdialysis ACh release after peroral administration of 10 mg/kg methocel; assay type: functional; conditions: route oral; summary of the method: as §1
[9] = tested on: Rattus norvegicus; test: Compound was tested in vivo for microdialysis ACh release after peroral administration of 10 mg/kg water at the duration of 100 minutes; assay type: functional; conditions: route oral; summary of the method: as §1
[10] = species: Rattus norvegicus; test: Compound was tested in vitro for its ability to enhance the K+-stimulated release of [3H]acetylcholine from rat hippocampal slices preloaded with [3H]choline at 3 uM; assay type: functional, Hippocampus; summary of the method: as §2
[11] = tested on: Rattus norvegicus; test: Compound was tested in vivo for microdialysis ACh release after peroral administration of 1 mg/kg suspended in methocel at the duration of 120 minutes; assay type: functional; conditions: route oral; summary of the method: as §1
[12] = tested on: Rattus norvegicus; test: Compound was tested in vivo for microdialysis ACh release after peroral administration of 5 mg/kg methocel at the duration of >80 minutes; assay type: functional; conditions: route oral; summary of the method: as §1
[13] = tested on: Rattus norvegicus; test: Compound was tested in vivo for microdialysis ACh release after peroral administration of 1 mg/kg methocel at the duration of >120 minutes; assay type: functional; conditions: route oral; summary of the method: as §1
[14] = tested on: Rattus norvegicus; test: Compound was tested in vivo for microdialysis ACh release after peroral administration of 0.5 mg/kg suspended in methocel; assay type: functional; conditions: route oral; summary of the method: as §1
[15] = tested on: Rattus norvegicus; test: Compound was tested in vivo for microdialysis ACh release after peroral administration of 5 mg/kg methocel at the duration of 100 minutes; assay type: functional; conditions: route oral; summary of the method: as §1
[16] = species: Rattus norvegicus; test: Compound was tested in vitro for its ability to enhance the K+-stimulated release of [3H]acetylcholine from rat hippocampal slices preloaded with [3H]-Choline at 1 uM; assay type: functional, Hippocampus; summary of the method: as §2

SMILES: O=C1N(c2ccccc2)c2ccccc2C1(Cc1ccncc1)Cc1ccnc(F)c1 (configuration not stated)
pEC50 [2]: 5.00
Increase over control [8]: 27%
Control [4]: 433%

SMILES: c1ccc2c(c1)-c1ncccc1C2(Cc1ccncc1)Cc1ccncc1
pEC50 [2]: 5.39
Control [4]: 725%

SMILES: Fc1cc(CC2(Cc3ccnc(F)c3)c3ccccc3-c3ncccc32)ccn1
pEC50 [2]: 5.80
Control [10]: 440%
Increase over control [11]: 74%
Increase over control [12]: 201%

SMILES: O=C1c2ccccc2C(Cc2ccncc2)(Cc2ccnc(F)c2)c2ccccc21
pEC50 [2]: 6.39
Increase over control [15]: 75%
Control [16]: 452%

Further lines, with some results ahead:

pEC50 [2]: 5.97
SMILES: Fc1cc(CC2(Cc3ccncc3)c3ccccc3-c3ncccc32)ccn1 (configuration not stated)
Increase over control [1]: 52%
Increase over control [3]: 47%
Control [4]: 317%

pEC50 [2]: 5.35
SMILES: O=C1N(c2ccccc2)c2ccccc2C1(Cc1ccncc1)Cc1ccncc1 [LINOPIRDINE]
Increase over control [5]: 50%
Increase over control [6]: 65%
Increase over control [7]: 117%
Control [4]: 337%

pEC50 [2]: 6.35
SMILES: O=C1c2ccccc2C(Cc2ccncc2)(Cc2ccncc2)c2ccccc21
Increase over control [9]: 127%
Increase over control [3]: 18%
Control [4]: 600%

pEC50 [2]: 6.08
SMILES: O=C1c2ccccc2C(Cc2ccnc(F)c2)(Cc2ccnc(F)c2)c2ccccc21
Control [10]: 413%
Increase over control [13]: 115%
Increase over control [14]: 40%

pEC50 [2]: 4.82
SMILES: O=C1N(c2ccccc2)c2ccccc2C1(Cc1ccnc(F)c1)Cc1ccnc(F)c1
Increase over control [8]: 44%
Control [4]: 326%
